{"source": "ChEMBL document CHEMBL1143197", "about": "“Neural networks as valuable tools to differentiate between sesquiterpene lactones' inhibitory activity on serotonin release and on NF-kappaB” (J Med Chem, 2008)", "data": [{"test_system": "Platelet", "test": "Inhibition of serotonin release in bovine platelets", "assay_type": "functional, cell-based", "conditions": "Bos taurus", "in_short": "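Bovine platelets loaded with [14C]serotonin by incubating cattle venous blood, taken up by active transport. Platelet-rich plasma prepared at a standard platelet concentration by centrifugation and dilution, then preincubated with the sesquiterpene lactones. Adenosine diphosphate added to trigger aggregation and degranulation. Reaction stopped after 6 min with ice-cold acetylsalicylic acid. Released serotonin monitored and IC50 determined.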", "units": {"IC50": "µM"}, "values": [{"smiles": "C[C@@H]1C(=O)O[C@H]2[C@H]1CC[C@@]1(C)O[C@@H]1CC[C@@]1(C)O[C@H]21", "IC50": "> 413"}, {"smiles": "C=C(C(=O)O[C@@H]1C[C@@]2(C)[C@H](O)CC=C(C)[C@@H]2[C@H]2OC(=O)C(=C)[C@@H]21)C(C)O", "note": "(some centres undefined)", "IC50": 26.7}, {"smiles": "C=C1C(=O)O[C@@H]2/C=C(/COC(C)=O)CC[C@H](OCC)C3=C[C@@H](OC3=O)[C@@H]12", "note": "[CINERENIN ACETATE]", "IC50": 2.04}, {"smiles": "C=C1C(=O)O[C@H]2[C@H]1[C@@H](OC(=O)[C@]1(C)CO1)CC(=C)[C@@H]1C[C@H](O)[C@]3(CO3)[C@H]21", "note": "[REPIN]", "IC50": 9.24}, {"smiles": "C=C1C(=O)O[C@@H]2C3=C(C)CC[C@@H](O)[C@]3(C)C[C@@H](OC(=O)C3(C)OC3C)[C@@H]12", "note": "(stereo partly drawn) [1BETA-HYDROXY-8BETA-EPOXYANGELOYLOXYARBUSCULIN B]", "IC50": 6.66}, {"smiles": "C=C(C)C(=O)O[C@@H]1C[C@@H](OC(C)=O)C(=O)CC[C@]2(C)O[C@H]2[C@@H]2OC(=O)C(COC(C)=O)=C21", "note": "[GLAUCOLIDE A]", "IC50": 20.9}, {"smiles": "C=C1C(=O)O[C@H]2[C@H]1[C@H](OC(=O)C1(C)OC1C)C[C@@]1(C)[C@H](O)C[C@H]3O[C@@]3(C)[C@H]21", "note": "(some centres undefined)", "IC50": 17.7}, {"smiles": "C=C1C(=O)O[C@@H]2/C=C(\\CO)CC/C=C(\\C)C[C@H](OC(=O)C(=C)[C@H](O)CO)[C@@H]12", "note": "[CNICIN]", "IC50": 3.52}, {"smiles": "C=C1C(=O)O[C@H]2[C@H]1[C@H](OC(=O)C(C)(O)C(C)O)C[C@@]1(C)[C@H](O)CCC(=C)[C@H]21", "note": "(some centres undefined)", "IC50": 9.52}, {"smiles": "C=C1[C@@H](O)C[C@@H]2[C@H](OC(=O)[C@H]2C)[C@H]2[C@H](C)C(=O)C[C@@H]12", "IC50": "> 454"}, {"smiles": "C=C1CC[C@@H](O)[C@]2(C)CC[C@@H]3[C@H](OC(=O)[C@H]3C)[C@@H]12", "IC50": "> 210"}, {"smiles": "C=C1C(=O)O[C@@H]2C[C@@]3(C)C[C@@H](O)[C@H](O)C(=C)[C@@H]3C[C@H]12", "note": "[PULCHELLIN C]", "IC50": "> 416"}, {"smiles": "C=C1C(=O)O[C@@H]2/C=C(\\CO)CC/C=C(\\C)C[C@H](O)[C@@H]12", "note": "[SALONITENOLIDE]", "IC50": 10.2}, {"smiles": "C=C1C(=O)O[C@@H]2C[C@@H](C)[C@@H]3C=CC(=O)[C@@]3(C)[C@@H](O)[C@H]12", "note": "[HELENALIN]", "IC50": 4.28}, {"smiles": "C=C1C(=O)O[C@@H]2C3O[C@]3(C)CC/C=C(\\C)CC[C@@H]12", "note": "(some centres undefined)", "IC50": 3.03}, {"smiles": "C=C1C(=O)O[C@@H]2C/C(C=O)=C/CC/C(C)=C/[C@@H](O)[C@H]12", "note": "[SCHKUHRIOLIDE]", "IC50": 278}, {"smiles": "C=C(C(=O)O)[C@@H]1CC[C@@]2(C)CCC[C@@](C)(O)[C@@H]2C1", "note": "[ILICIC ACID]", "IC50": "> 614"}, {"smiles": "C=C1C(=O)O[C@@H]2[C@H]3O[C@]3(C)CCC[C@H](C)CC[C@@H]12", "IC50": 40.6}, {"smiles": "C=C1C(=O)O[C@H]2[C@H]1[C@@H](O)CC(=C)[C@@H]1CC(=O)[C@@H](C)[C@H]21", "note": "[GROSSHEIMIN]", "IC50": 22.2}, {"smiles": "CC1=C2[C@H]3OC(=O)[C@@H](C)[C@@H]3CC[C@@]2(C)C=CC1=O", "note": "[SANTONIN]", "IC50": "> 568"}, {"smiles": "C=C1C(=O)O[C@H]2/C=C(\\C)[C@@H](OC(C)=O)C/C=C(\\C)C[C@@H](OC(=O)C3(C)OC3C)[C@@H]12", "note": "(some centres undefined) [URSINIOLIDE A]", "IC50": 1.78}, {"smiles": "C/C1=C\\CC[C@@]2(C)O[C@@H]2[C@H]2OC(=O)[C@@H](C)[C@@H]2CC1", "note": "[11BETA,13-DIHYDRO-PARTHENOLIDE]", "IC50": "> 400"}, {"smiles": "C=C1C(=O)O[C@@H]2C[C@@]3(C)CCCC(=C)[C@@H]3C[C@H]12", "note": "[ISOALANTOLACTONE]", "IC50": "> 516"}, {"smiles": "C=C1C(=O)O[C@H]2/C=C(\\C)[C@@H](OC(C)=O)C/C=C(\\C)C[C@@H](OC(=O)C(C)(O)C(C)OC(C)=O)[C@@H]12", "note": "(some centres undefined) [URSINIOLIDE B]", "IC50": 5.3}, {"smiles": "C=C1C(=O)O[C@@H]2[C@H]1[C@@H](OC(C)=O)C[C@H](C)[C@@H]1CCC(=O)[C@@]21C", "note": "[CONFERTIFLORIN]", "IC50": 8.88}, {"smiles": "C=C1C(=O)O[C@@H]2/C=C(\\C)[C@@H]3O[C@@H]3/C=C(/C(=O)OC)[C@H](O)[C@@H](OC(=O)[C@]3(C)O[C@@H]3C)[C@@H]12", "note": "[MELAMPODIN A]", "IC50": 4.68}, {"smiles": "C=C1C(=O)O[C@@H]2C[C@@]3(C)CCCC(=C)[C@]3(O)C[C@H]12", "note": "[TELEKIN]", "IC50": "> 564"}, {"smiles": "C=C1C(=O)O[C@H]2C[C@@H](C)[C@@H]3C[C@@H](O)[C@H](O)[C@@]3(C)[C@H](O)[C@H]12", "note": "[GEIGERININ]", "IC50": 73.4}, {"smiles": "C=C1C(=O)O[C@H]2[C@H]1[C@@H](OC(=O)[C@](C)(O)CCl)CC(=C)[C@@H]1C[C@H](O)[C@](O)(CCl)[C@H]21", "note": "[CENTAUREPENSIN]", "IC50": 6.06}, {"smiles": "C=C1C(=O)O[C@@H]2/C=C(\\CO)CC/C=C(\\CO)C[C@H](OC(=O)C(C)C)[C@@H]12", "note": "[ALATOLIDE]", "IC50": 5.77}, {"smiles": "C=C(C(=O)OC)[C@@H]1CC[C@@]2(C)CCC[C@@](C)(O)[C@@H]2C1", "note": "[VACHANIC ACID METHYLESTER]", "IC50": 201}, {"smiles": "C=C1C(=O)O[C@H]2C[C@H](C)[C@@H]3CC(=O)C(C)=C3C[C@H]12", "note": "[XERANTOLIDE]", "IC50": 101}, {"smiles": "C=C1C(=O)O[C@@H]2[C@H]3C(C)=CC[C@@H](O)[C@]3(C)CC[C@@H]12", "note": "[SANTAMARIN]", "IC50": 84.9}, {"smiles": "C=C1C(=O)O[C@H]2[C@H]1[C@H](OC(=O)[C@@]1(C)O[C@H]1C)[C@@H](OC(C)=O)/C(C(=O)OC)=C\\CC[C@@]1(C)O[C@H]21", "note": "[ENHYDRIN]", "IC50": 8.76}, {"smiles": "C=C1C(=O)O[C@@H]2[C@H]1CC[C@H](C)[C@]1(O)CCC(=O)[C@@]21C", "note": "[CORONOPILIN]", "IC50": 249}, {"smiles": "C=C1C(=O)O[C@H]2[C@H]1CC[C@@](C)(O)[C@]13O[C@H]1[C@H]1O[C@@]1(C)[C@H]23", "note": "[ARTECANIN]", "IC50": "> 135"}, {"smiles": "C=C1C(=O)O[C@@H]2/C=C(/CO)CC[C@H](OCC)C3=C[C@@H](OC3=O)[C@@H]12", "note": "[CINERENIN]", "IC50": 3.52}, {"smiles": "C=C1C(=O)O[C@@H]2C[C@H](C)[C@@H]3[C@@H](O)CC(=O)[C@@]3(C)C[C@H]12", "note": "[BURRODIN]", "IC50": 251}, {"smiles": "C=C1C(=O)O[C@@H]2/C=C(\\C)CC[C@H]3O[C@]3(C)CC[C@@H]12", "note": "[1,10-EPOXYCOSTUNOLIDE]", "IC50": 121}, {"smiles": "C=C1C(=O)O[C@H]2CC(=C)[C@@H](O)CC/C(C)=C/[C@@H](O)[C@H]12", "note": "[TATRIDIN B]", "IC50": 27}, {"smiles": "C=C1C(=O)O[C@@H]2[C@H]1CC[C@H](C)[C@]1(CCC(=O)O1)[C@@]2(C)O", "note": "[PSILOSTACHYIN A]", "IC50": 44.1}, {"smiles": "C=C1C(=O)O[C@@H]2C[C@@]3(C)[C@H](O)CCC(=C)[C@@H]3C[C@H]12", "note": "[ASPERILIN]", "IC50": 57.6}, {"smiles": "C=C1C(=O)O[C@@H]2[C@H]1CC[C@H](C)[C@]1(O)C=CC(=O)[C@@]21C", "note": "[PARTHENIN]", "IC50": 129}, {"smiles": "C=C1CC[C@@H](O)[C@]2(C)CC[C@H]3C(=C)C(=O)O[C@@H]3[C@@H]12", "note": "[REYNOSIN]", "IC50": 271}, {"smiles": "C[C@@H]1C[C@@H]2OC(=O)[C@]3(C)[C@H]2[C@@H](OC3(C)O)[C@]2(C)C(=O)C=C[C@@H]12", "note": "(some centres undefined) [TENULIN]", "IC50": 361}, {"smiles": "C=C1C[C@@H](O)[C@@H]2[C@H](OC(=O)[C@H]2C)[C@H]2[C@H](C)[C@@H](O)C[C@@H]12", "IC50": "> 488"}, {"smiles": "C=C1C(=O)O[C@H]2C[C@H](C)[C@@H]3C(OC(C)=O)CC(OC(C)=O)[C@@]3(C)[C@@H](O)[C@H]12", "note": "(some centres undefined) [INUCHINENOLIDE C]", "IC50": 33.5}, {"smiles": "C=C1C(=O)O[C@H]2[C@H]1[C@H](OC(=O)C1(C)OC1C)C[C@@]1(C)[C@H](O)CCC(=C)[C@H]21", "note": "(some centres undefined)", "IC50": 10.1}, {"smiles": "C=C1C(=O)O[C@H]2[C@H]1[C@H](OC(=O)C1(C)OC1C)C[C@@]1(C)[C@H](O)CC=C(C)[C@H]21", "note": "(some centres undefined)", "IC50": 7.09}, {"smiles": "C=C1C(=O)O[C@H]2C[C@@H](C)[C@@H]3C=CC(=O)[C@@]3(C)[C@H](OC(C)=O)[C@H]12", "note": "[LINIFOLIN A]", "IC50": 11.4}, {"smiles": "CC1=CC[C@@H](O)[C@]2(C)CC[C@@H]3[C@H](OC(=O)[C@H]3C)[C@@H]12", "IC50": "> 200"}, {"smiles": "C=C1C(=O)O[C@H]2C[C@@H](C)[C@@H]3CCC(=O)[C@@]3(C)[C@H](O)[C@H]12", "IC50": 60.1}, {"smiles": "C=C1C(=O)O[C@@H]2[C@H]3C(=C)[C@@H](O)C[C@H]3C(=C)C[C@H](OC(=O)[C@@]3(C)CO3)[C@@H]12", "IC50": 6.32}, {"smiles": "C=C1C(=O)O[C@H]2[C@H]1[C@@H](OC(=O)/C(=C/CO)CO)C/C(C)=C/CC[C@@]1(C)O[C@H]21", "note": "[STIZOLICIN]", "IC50": 5.82}]}]}
